Assay outcomes: PubChem BioAssay, several laboratories
Compounds with a hit are over-represented: about 2.8% of the library has one in this group of screens.
NPY Y2 blocker = NPY-Y2 receptor antagonists, primary screen, cell-based; Neuropeptide Y receptor type 2 (Homo sapiens), P49146; NPY-Y2 expressing cells, antagonist mode; inhibition, % at 2.7 µM; hit rate 0.99% among 140,000; in the data active = inhibition above about 17%;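 also: 0% = vehicle with agonist challenge and 100% = reference antagonist with challenge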
Measles CPE = compounds protecting cells from measles virus cytopathic effect, primary screen, measles RdRp inhibitor project, single point, MLSMR library, absorbance. AID 841, 2007. Measles virus-infected cells, CPE protection. protection (pct of control), % at 4 µM. hit rate 1.5% among 140,000; in the data active = protection mostly above about 24%, no sharp cut-off; inactive = mostly below about 26%
NPY-Y1 PAM-ag = NPY-Y1 receptor potentiators or agonists, primary screen, cell-based. Neuropeptide Y receptor type 1 (Homo sapiens), P25929. NPY-Y1 expressing cells, potentiator/agonist activation. activation, % at 3.6 µM. hit rate 0.37% among 220,000. AID 1304, 2008; in the data active = activation above about 33%, passing the limit was not always enough;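 also: cells stimulated with NPY at EC10 then isoproterenol at EC100; 0% = low agonist plus stimulus and 100% = saturating agonist plus stimulus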
Target sequence (P25929 whole entry, looked up): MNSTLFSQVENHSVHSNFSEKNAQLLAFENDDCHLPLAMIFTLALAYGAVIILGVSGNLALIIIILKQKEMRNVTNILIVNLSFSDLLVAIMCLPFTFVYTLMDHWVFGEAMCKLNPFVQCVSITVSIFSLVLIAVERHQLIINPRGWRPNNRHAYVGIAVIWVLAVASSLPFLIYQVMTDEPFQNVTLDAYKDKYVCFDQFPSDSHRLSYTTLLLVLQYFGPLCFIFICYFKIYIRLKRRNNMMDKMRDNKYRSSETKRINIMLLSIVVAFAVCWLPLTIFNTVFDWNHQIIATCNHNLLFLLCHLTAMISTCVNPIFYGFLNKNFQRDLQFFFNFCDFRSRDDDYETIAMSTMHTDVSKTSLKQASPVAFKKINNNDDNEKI
Rad51 HR inh = human RAD51 strand exchange inhibitors, primary screen, biochemical, fluorescence. DNA repair protein RAD51 homolog 1 (Homo sapiens), Q06609. hRad51 DNA strand exchange, fluorescence dequenching. inhibition, % at 10 µM. hit rate 0.085% among 200,000. AID 1385, 2008;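 active = inhibition above 40% at the single screening dose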;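 also: 0% = DMSO control wells and 100% = blanks with heterologous ssDNA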
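System: human Rad51 nucleoprotein filaments preassembled on unlabelled ssDNA. Reagent: labelled 47-mer dsDNA for strand exchange. Schedule: 30-min compound preincubation and 15-min exchange, both room temperature. Measured by: FRET fluorescence dequenching, excitation 485 nm, emission 520 nm. Read-out: Fluorescence-based percent inhibition, control- and blank-normalised. Benchmarks: plate controls and plate blanks.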
NPY Y1 blocker = NPY-Y1 receptor antagonists, primary screen, cell-based. Neuropeptide Y receptor type 1 (Homo sapiens), P25929. HEK293-CNG Y1 cells, membrane potential fluorescence; NPY at EC95, then isoproterenol. inhibition, % at 3.6 µM. hit rate 1% among 200,000. AID 1040, 2008;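 active = inhibition above the campaign mean inhibition of all tested compounds plus 3 SD, cut at about 20% in these data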;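 also: 0% = DMSO wells given NPY plus isoproterenol and 100% = isoproterenol alone without NPY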
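Material: HEK293 Y1/CNG channel cell line | Also added: NPY (25 nM), isoproterenol (1 µM), Ro 20-1724 (25 µM) | Compound: One concentration, 3.6 µM, in 0.4% DMSO | Schedule: 3 h dye uptake, 1 h room-temperature compound, 45 min post-isoproterenol | Signal: Membrane-potential fluorescent dye readout | Read-out: % inhibition of NPY effect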
NPY2 pot ag = NPY-Y2 potentiators or agonists, primary screen, cell-based; Neuropeptide Y receptor type 2 (Homo sapiens), P49146; cells expressing NPY-Y2, potentiator/agonist read-out; activation, % at 3.6 µM; hit rate 0.45% among 220,000; AID 1359, 2008; in the data active = activation above about 27%;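 also: cells stimulated with NPY near EC25 plus isoproterenol at EC100; 0% = vehicle plus submaximal agonist and 100% = vehicle plus saturating agonist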
An asterisk follows results filed as active; nt = no result shown.

SMILES	NPY Y2 blocker	Measles CPE	NPY-Y1 PAM-ag	Rad51 HR inh	NPY Y1 blocker	NPY2 pot ag
CCn1c(O)c(N=NC(=S)NCC2CCCO2)c2ccccc21 (centres undefined)	nt	nt	-10	0	1	-7
Cc1ccc(S(=O)(=O)N(C)Cc2ccc(C(=O)N/N=C3\CC(=O)CC(C)(C)C3)cc2)cc1	3	8	7	-5	-1	8
NS(=O)(=O)c1cccc(NC(=S)NC(=O)C23CC4CC(CC(C4)C2)C3)c1	1	44*	30	1	-2	14
COc1cccc2c1C(=O)c1c(O)c3c(c(O)c1C2=O)C[C@@](O)(C(=O)CO)C[C@@H]3O[C@H]1C[C@H](N)[C@@H](O)[C@H](C)O1	nt	nt	nt	74*	nt	nt
CC(C)(C)NC(=O)NC(=O)COC(=O)c1cc(=O)[nH]c2ccccc12	3	35*	-4	1	1	-6
O=C(Cn1cc(C(F)(F)F)ccc1=O)Nc1ccccc1	nt	nt	-9	-2	nt	-14
Cc1cc(C(=O)NCC(c2ccco2)N(C)C)no1 (centres undefined)	0	66*	-1	-4	15	-1
N#CCSCC(=O)Nc1ccc(F)cc1	5	54*	-1	2	4	-11
Cc1ccc(O)c(-c2cc(C(=O)NCc3ccc4c(c3)OCO4)[nH]n2)c1	10	29*	-32	nt	12	-37
OC(COc1ccccc1Cl)CN1CCN(CC(O)COc2ccccc2Cl)CC1 (centres undefined)	4	11	86*	-3	-14	48*
Cc1ccc(NC(=O)c2cc(Cl)nc3ccccc23)cc1	21*	8	-66	-1	31*	-62
COc1ccccc1OCCCn1c(=O)oc2ccc(C)cc21	2	4	-20	-2	9	-14
OC(COc1ccc(C2C=CCC2)cc1)CN1CCCCC1 (centres undefined)	1	2	60*	11	-8	73*
O=C(COc1ccc(Br)cc1)Nc1ccc([N+](=O)[O-])cn1	12	26	-17	1	21*	-1
COc1cccc(N2CCN(c3ncnc4c3[nH]c3ccccc34)CC2C)c1 (centres undefined)	11	11	28	-2	6	2
C#CCNc1c2c(nc3ncnn13)CC(C)CC2 (centres undefined)	nt	nt	7	39	nt	-27
CNC(=O)c1ncoc1-c1ccc(Cl)cc1	nt	nt	10	10	nt	7
Cc1ccc(/C(=N/Nc2nc3ccccc3s2)C2=C(O)c3ccccc3C2=O)cc1	nt	nt	-3	-10	20*	-9
Cc1cc(C)c(C(=O)CSc2nnc(N)s2)c(C)c1	nt	nt	-5	0	1	-1
C(=C\c1ccccc1)/CSc1nnc(-c2ccccn2)n1Cc1ccco1	20*	4	-56	-5	21*	-11
CCOC(=O)C1(C(=O)OCC)CC1c1ccccc1 (centres undefined)	2	25	7	58*	-2	-14
CCOC(=O)c1sc(N(Cc2ccccc2)C(=O)COC(=O)c2ccc(O)cc2)nc1C	26*	13	-37	nt	42*	-35
O=C(NC(NC(=S)Nc1ccc(Cl)cc1Cl)C(Cl)(Cl)Cl)c1cccc([N+](=O)[O-])c1 (centres undefined)	-1	6	56*	-3	5	56*
Clc1ccc(Oc2nc3c(Cl)cccc3s2)cc1Cl	nt	nt	-65	nt	nt	-14
Cc1ccc(C)c(N(CC(=O)NC2CCCC2)C(=O)c2oc(C(C)(C)C)cc2C)c1	20*	8	-3	1	27*	0
SMILES	NPY Y2 blocker	Measles CPE	NPY-Y1 PAM-ag	Rad51 HR inh	NPY Y1 blocker	NPY2 pot ag
Cc1ccc2c(c1)NC(=O)C(CC(=O)NC1CCCCC1C)O2 (centres undefined)	1	6	2	1	-2	3
Cc1cc(NC(=O)CSc2ncnc3sc(C)c(C)c23)no1	nt	nt	-7	3	5	-15
CCN(CC)C(CNS(=O)(=O)c1ccc(Cl)cc1)c1ccccc1 (centres undefined)	nt	nt	-25	0	3	-21
CN(C)c1nc(OCCOC(=O)COc2ccc(Cl)cc2Cl)nc(N(C)C)n1	4	12	-7	0	2	-12
CC1CCCC(C)N1S(=O)(=O)c1ccc(NC(=O)CCn2cnc3ccccc3c2=O)cc1 (centres undefined)	1	4	15	126*	0	-10
Cc1ccc(C(=O)N2CCN(C3c4cccc5cccc(c45)C3NS(=O)(=O)c3ccccc3)CC2)cc1 (centres undefined)	-1	55*	6	-2	2	5
Cc1ccccc1NC(=O)COC(=O)c1c[nH]c(=O)[nH]c1=O	nt	nt	-8	-5	-4	-18
COc1cc(NC(=O)c2ccc(COCC(F)(F)F)cc2)cc(OC)c1OC	2	30*	13	11	5	1
COc1ccc(C(=O)NCC(=O)OCC(=O)c2cc(OC)c(OC)c(OC)c2)cc1OC	1	44*	1	-2	1	10
CSc1nc(-c2ccc(Cl)cc2Cl)[nH]c(=O)c1C#N	6	55*	1	nt	4	5
CN(Cc1ccccc1)C(=O)c1oc(=O)c2ccccc2c1-c1ccccc1	23*	2	-2	-1	31*	-10
Cc1cc(C(=O)N/N=C/c2cccc([N+](=O)[O-])c2)c(C)o1	1	33*	11	8	6	1
Cc1ncsc1CCOC(=O)C1C2CC3CC(C2)CC1C3 (centres undefined)	6	14	-8	0	-3	-4
O=C(Cc1cccs1)Nc1nc2ccccc2s1	-2	25	-3	-6	-3	29
Cc1ccc(-c2[nH]nc3c2C(c2ccoc2)C(C#N)=C(N)O3)cc1C (centres undefined)	87*	4	-16	1	110*	-8
CCOc1ccccc1CNC(=O)c1cc2oc3ccccc3c2n1C	6	77*	-7	-5	8	-8
Cn1nccc1NC(=O)CC1(CC(=O)O)CCCCC1	nt	nt	9	nt	nt	7
